High-throughput results: PubChem BioAssay, several laboratories
Only some compounds are listed: those with a hit (about 3% of all), similar ones and a draw of the others.
MIN6 prolif – MIN6 beta-cell proliferation induction | AID 2380 | MIN6 cells proliferation, ATPlite luminescence, 48 h; cells starved in 0.2% serum; 100% = growth in 10% serum | 0.29% of 330,000 active | proliferation, % at 10 µM;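 active = compounds whose signal lies at least 3.5 SD above the mean of all wells on their plate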;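 note: 0% = DMSO-treated cells in low-serum medium and 100% = 10% serum control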
UBC13 inh – inhibitors of human UBC13 polyubiquitin chain formation. inhibition, % at 20 µM. 0.47% of 330,000 active. AID 485273. TR-FRET. P61088; in the data active = inhibition above about 45%, passing the limit was not always enough
Target sequence (P61088 whole entry, looked up): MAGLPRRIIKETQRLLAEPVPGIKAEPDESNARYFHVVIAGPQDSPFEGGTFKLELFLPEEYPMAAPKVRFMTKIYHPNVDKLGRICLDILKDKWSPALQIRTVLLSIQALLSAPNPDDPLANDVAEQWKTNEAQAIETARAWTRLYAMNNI
Exocytosis inh – blocks lytic granule exocytosis; TALL-104 LAMP-1 surface exposure, flow cytometry; cells stimulated with thapsigargin and PMA; inhibition, % at 10 µM; 0.66% of 360,000 active; AID 651702;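 active = inhibition above about 55%, limit read from the data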
Apaf-1 inh – human Apaf-1 inhibition; reconstituted apoptosome caspase-3 activity, DEVD-Rh110 fluorescence; 0.71% of 330,000 active; O14727; inhibition, % at 20 µM; active = inhibition of at least 40% at 20 µM;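 note: plate controls were DMSO wells for no effect and DEVD-CHO caspase inhibitor wells for full effect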
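Material: biochemical Apaf-1 apoptosome reconstitution. Medium: Hepes buffer, pH 7.5. Also added: cytochrome c activation, bis-DEVD rhodamine 110 substrate. Timing: 30 min compound preincubation, 50 min activation, room temperature. Measured by: rhodamine 110 fluorescence at Ex 480/Em 540 nm.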
iPSC survival up – increases survival of single human iPS cells | hiPSC single-cell survival, ATPlite luminescence; 100% = ROCK inhibitor wells, 0% = DMSO | survival enhancement, % at 20 µM | 0.044% of 360,000 active | AID 602274; in the data active = survival enhancement above about 18%;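 note: cells exposed to compounds for 16 hours before the ATP read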
MPTP inh – blocks calcium-induced mitochondrial swelling | isolated mouse mitochondria, Ca2+ swelling absorbance, 30 min | inhibition, % at 10 µM | 1.4% of 360,000 active | AID 602449;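 active = inhibition of 50% or more, scaled per plate between neutral and stimulator controls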;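 note: 0% = DMSO wells given calcium and 100% = 1 mM EGTA wells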
Rh123 counter – membrane potential counter-screen of mitochondrial pore inhibitors | inhibition, % at 10 µM | isolated mitochondria, Rhodamine 123 fluorescence | 78% of 5,000 active | shares compounds with MPTP inh; in the data active = inhibition above about 22%;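 note: 0% = DMSO vehicle and 100% = positive control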
MPTP abs DR – dose response confirmation of mitochondrial permeability transition pore inhibitors | isolated mitochondria swelling, absorbance | shares compounds with MPTP inh | 58% of 780 active | IC50, µM; in the data active = IC50 below about 20 µM
MPTP cs DR – counter-screen for mitochondrial permeability transition pore inhibitors, dose response | IC50, µM | isolated mitochondria counterscreen, fluorescence read-out | 49% of 780 active | shares compounds with MPTP inh; in the data active = IC50 below about 80 µM
The depositor's hits bear a star; i = inactive; ? = inconclusive; nt = no result shown.

SMILES | MIN6 prolif | UBC13 inh | Exocytosis inh | Apaf-1 inh | iPSC survival up | MPTP inh | Rh123 counter | others
CCN1C(=O)[C@H]2[C@@H](c3ccc(C)cc3)N3C(=O)N(c4ccc(OC)cc4)C(=O)[C@@]3(C)[C@H]2C1=O | 3.2 | 6.6 | -2.0 | -8.0 | -1.6 | -0.7 | nt
Cc1ccc(NC(=O)C2c3ccccc3-c3ccccc32)cc1 | nt | nt | -7.2 | nt | 0.3 | -2.1 | nt
CSCCC(NC(=O)c1ccccc1Br)C(=O)N1CCN(C/C=C/c2ccccc2)CC1 (stereo not drawn) | nt | nt | -3.2 | nt | -0.1 | -1.8 | nt
O=C(NC(Cc1ccccc1)c1nc2ccccc2[nH]1)c1cccc([N+](=O)[O-])c1 (stereo not drawn) | -1.0 | 3.0 | -1.1 | 18.6 | -0.1 | 64.9* | 65.4*
Cc1cc(C(=O)OC(C(=O)Nc2cccc(C(F)(F)F)c2)c2ccccc2)c(C)o1 (stereo not drawn) | 0.0 | -4.6 | 1.2 | 15.3 | -1.5 | 67.5* | 73.1*
CSc1cccc(NC(=O)Nc2ccc(Cl)cc2)c1 | -3.9 | 5.8 | -1.2 | 7.8 | -3.0 | 88.1* | 103.8*
COc1ccccc1C(=O)NC(=O)COC(=O)c1ccc([N+](=O)[O-])cc1 | -3.0 | -10.8 | 2.2 | 23.0 | -0.4 | -0.5 | nt
Cc1ccc(O)c(NC(=S)NC(=O)/C=C/c2ccccc2)c1 | -3.7 | -11.4 | 11.9 | 1.6 | -0.1 | 1.8 | nt
CC(=O)Nc1cccc(NC(=O)c2ccccc2OCc2c(C)noc2C)c1 | 2.4 | -2.8 | -0.8 | -2.8 | -0.2 | 0.1 | nt
Cc1ccc(NC(=O)Nc2ccccc2)cc1[N+](=O)[O-] | 1.4 | 12.0 | 1.6 | 1.4 | 2.9 | 77.2* | 100.7*
OCCN1CCN(c2nc(-c3ccccc3)c3cc(Cl)ccc3n2)CC1 | -4.2 | 31.9 | 2.8 | 17.7 | 0.9 | 79.6* | -14.4 | MPTP abs DR=9.16*;MPTP cs DR=>80
COc1ccc(C(=O)N=c2sc3c(C)ccc(OC)c3n2C)cc1OC | -1.7 | 30.8 | -6.2 | -11.2 | -0.6 | 1.0 | nt
COC(=O)c1ccc(N/N=C/c2cc([N+](=O)[O-])cc(OC)c2O)cc1 | -2.4 | -54.8 | -0.3 | -13.0 | 2.3 | 1.3 | nt
O=C(COC(=O)/C=C/c1ccc2ccccc2n1)NNC(=O)c1ccccc1 | nt | nt | -4.4 | nt | 0.8 | 0.8 | nt
COc1ccc(-n2c(SCCNCCO)nc3sc4c(c3c2=O)CCCC4)cc1 | -2.5 | 26.3 | 4.8 | 32.2 | -0.4 | 76.5* | -19.8 | MPTP abs DR=8.33*;MPTP cs DR=>80
CCc1nnc(NC(=O)COc2ccc([N+](=O)[O-])cc2)s1 | 4.8 | -0.1 | 2.0 | 2.4 | 2.3 | -1.7 | nt
COC(CN(C)C(=O)c1ccc2c(c1)NC(=O)c1ccccc1S2)OC | -1.2 | 15.1 | -0.4 | 1.0 | -0.3 | 0.2 | nt
CCc1ccc(OCC(=O)Nc2ccncc2)c(Br)c1 | -0.2 | -5.9 | 0.3 | 5.4 | 0.0 | 78.8* | 80.1*
COc1ccc(Cl)cc1NC(=O)c1ccco1 | -2.3 | 9.4 | 0.2 | 2.9 | -1.1 | 79.8* | 0.8 | MPTP abs DR=i;MPTP cs DR=>80
CC(CC(=O)Nc1ccc(Cl)c([N+](=O)[O-])c1)c1ccccc1 (stereo not drawn) | -3.2 | 3.4 | 1.3 | 16.3 | 2.3 | 105.2* | 89.5*
COc1cc(OC)cc(C(=O)NCC(=O)NC(C)c2ccccc2)c1 (stereo not drawn) | -2.2 | -4.4 | -3.4 | 1.6 | -0.5 | 0.3 | nt
CC1CCC2C(=O)N(c3ccc(Cc4ccncc4)cc3)C(=O)C2C1 (stereo not drawn) | 1.5 | 2.0 | 1.1 | 2.8 | 2.5 | 86.6* | 89.1*
COC(=O)c1cc(Cl)c(NC(=O)/C=C/c2ccc(Cl)cc2Cl)cc1OC | 0.9 | 1.7 | 0.9 | -10.2 | -0.4 | 83.4* | 2.6 | MPTP abs DR=i;MPTP cs DR=4.36*
COCCN(C(=O)COC(=O)C12CC3CC(CC(O)(C3)C1)C2)c1c(N)n(Cc2ccccc2)c(=O)[nH]c1=O | nt | nt | 1.1 | nt | 1.3 | 0.0 | nt
COC(=O)c1ccc2nc(-c3ccc(F)cc3)c(CC3CCCCC3)n2c1 | nt | nt | -9.4 | nt | -0.9 | 0.2 | nt
SMILES | MIN6 prolif | UBC13 inh | Exocytosis inh | Apaf-1 inh | iPSC survival up | MPTP inh | Rh123 counter | others
O=C1C(=O)N(c2ccccn2)C(c2cccc(F)c2)/C1=C(/O)c1ccccc1 (stereo not drawn) | 3.7 | 1.2 | -6.9 | 6.7 | 0.7 | 0.8 | nt
O=C(CCSc1nc(-c2ccc3c(c2)OCO3)cc(C(F)(F)F)n1)NCc1ccccc1 | -1.4 | ? | 12.5 | 26.1 | -1.6 | 1.6 | nt
CCOc1cc(C)c(-c2onc(C(F)(F)F)c2-c2csc(C)n2)c(O)c1 | -5.3 | 13.3 | 16.5 | 9.3 | -1.3 | 70.5* | 82.6*
CCCCOc1ccc(CN2CCSCC2)cc1 | -2.3 | -2.7 | 2.8 | 5.1 | -0.3 | -0.3 | nt
CCOc1cccc(CNc2ccc(O)cc2)c1OCc1ccc(Cl)cc1 | -4.1 | -0.7 | 5.4 | 31.8 | -0.8 | 3.3 | nt
COc1c2ccoc2c(OC)c2oc(=O)ccc12 | -2.2 | -7.2 | -0.1 | -0.7 | 4.6 | 0.8 | nt
Cn1nccc1C(=O)NC1CCCc2c1cnn2-c1ccc(C(C)(C)C)cc1 (stereo not drawn) | -6.9 | 9.4 | 6.9 | 13.3 | -0.5 | 97.8* | 103.5*
O=C(Nc1ccc(F)cc1)Nc1nnc(-c2ccncc2)s1 | -4.4 | -7.7 | 4.2 | 2.3 | 0.5 | 90.7* | 89.0*
O=C1CCCC2=C1C(c1ccc(Cl)cc1)C1C(=O)c3ccccc3C1=N2 (stereo not drawn) | -3.9 | -50.5 | -6.7 | 0.5 | -1.5 | 54.7* | 36.3*
CCOc1ccc(N(CC(=O)N2CCN(Cc3ccccc3)CC2)S(C)(=O)=O)cc1 | -0.6 | -4.7 | -0.8 | 0.0 | -0.2 | 0.3 | nt
C=C(C)C(=O)Nc1cccc(C2=NOC3(C2)C[C@@H](C(N)=O)N(C(=O)c2ccc(OC)cc2)C3)c1 (stereo partly drawn) | 0.6 | -126.9 | -0.5 | -339.8 | -2.8 | 1.6 | nt
COCCCn1c(=O)c2ccccc2n(CC(=O)Nc2ccc3c(c2)OCCO3)c1=O | -0.9 | 4.4 | -15.6 | 1.5 | -0.2 | 0.6 | nt
COc1ccc(-c2cc(=O)oc3cc(OC(C)C(=O)NCCCn4ccnc4)ccc23)cc1 (stereo not drawn) | 4.4 | 15.3 | -3.4 | -4.3 | -1.2 | 2.1 | nt
CCCCc1ccc(S(=O)(=O)NC(=O)C2(C)CCN2C(=O)c2cccc(F)c2)cc1 (stereo not drawn) | nt | nt | -4.1 | nt | -0.5 | -0.5 | nt
O=C(Nc1nc(-c2ccc(F)cc2)cs1)C1CCN(C(=O)c2ccc(F)cc2)CC1 | -7.1 | 3.5 | 2.1 | 26.5 | -0.3 | 63.5* | 78.3*
O=C1NC(=O)C(=Cc2ccc(Cl)c(Cl)c2)S1 | nt | nt | -3.3 | nt | 4.2 | 73.3* | 92.1*
COc1cccc(C(C)NC(=O)Nc2cccc(C(F)(F)F)c2)c1 (stereo not drawn) | -4.9 | 5.7 | -1.9 | 13.6 | 1.6 | 96.1* | 102.1*
O=C(Nc1ccccc1Cl)N1CCCN(c2nc(-c3ccccc3)ns2)CC1 | -4.2 | 12.3 | 6.2 | -20.2 | -0.5 | 13.8 | nt
FC(F)(F)c1cccc(N2CCN(C(=S)NC3CCCCC3)CC2)c1 | -2.2 | -2.2 | 2.1 | 28.4 | -2.3 | 81.2* | 72.3*
C[C@@H]1CN([C@H](C)CO)C(=O)CCCn2cc(nn2)CO[C@H]1CN(C)C(=O)Nc1ccc2c(c1)OCCO2 | nt | nt | -0.5 | nt | -0.5 | -0.5 | nt
C/C(=N\NC(=O)c1cc(Cl)ccc1O)c1ccc(Br)s1 | -5.6 | 15.7 | 4.2 | 8.4 | 0.6 | 94.2* | 19.5 | MPTP abs DR=4.7*;MPTP cs DR=<2.5*
